Assay results as given in PMC4833523 (Bioorganic & medicinal chemistry letters, 2016).

Key:
[1] = target: human mGlu1 (Homo sapiens, UniProt Q13255); experiment: Calcium mobilization mGlu1 PAM assay; assay type: cell-based
In short: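 Calcium mobilization read-out on human mGlu1. Test compounds were first triaged in a 10 μM single-point screen with an EC20 concentration of glutamate. Those selected then got full concentration-response curves. Values are the average of three independent experiments, each run in triplicate.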

[2] = Rat microsomal intrinsic clearance / predicted hepatic clearance; assay type: in vitro ADME; conditions: predicted hepatic clearance from rat microsomal intrinsic clearance
[3] = Rat IV PBL; assay type: in vivo; conditions: compared to 4
[4] = Human microsomal intrinsic clearance / predicted hepatic clearance; assay type: in vitro ADME; conditions: compared to 4
[5] = Rat brain homogenate binding; assay type: in vitro ADME; conditions: compared to 4

Sequence of human mGlu1 (Q13255 19-1194): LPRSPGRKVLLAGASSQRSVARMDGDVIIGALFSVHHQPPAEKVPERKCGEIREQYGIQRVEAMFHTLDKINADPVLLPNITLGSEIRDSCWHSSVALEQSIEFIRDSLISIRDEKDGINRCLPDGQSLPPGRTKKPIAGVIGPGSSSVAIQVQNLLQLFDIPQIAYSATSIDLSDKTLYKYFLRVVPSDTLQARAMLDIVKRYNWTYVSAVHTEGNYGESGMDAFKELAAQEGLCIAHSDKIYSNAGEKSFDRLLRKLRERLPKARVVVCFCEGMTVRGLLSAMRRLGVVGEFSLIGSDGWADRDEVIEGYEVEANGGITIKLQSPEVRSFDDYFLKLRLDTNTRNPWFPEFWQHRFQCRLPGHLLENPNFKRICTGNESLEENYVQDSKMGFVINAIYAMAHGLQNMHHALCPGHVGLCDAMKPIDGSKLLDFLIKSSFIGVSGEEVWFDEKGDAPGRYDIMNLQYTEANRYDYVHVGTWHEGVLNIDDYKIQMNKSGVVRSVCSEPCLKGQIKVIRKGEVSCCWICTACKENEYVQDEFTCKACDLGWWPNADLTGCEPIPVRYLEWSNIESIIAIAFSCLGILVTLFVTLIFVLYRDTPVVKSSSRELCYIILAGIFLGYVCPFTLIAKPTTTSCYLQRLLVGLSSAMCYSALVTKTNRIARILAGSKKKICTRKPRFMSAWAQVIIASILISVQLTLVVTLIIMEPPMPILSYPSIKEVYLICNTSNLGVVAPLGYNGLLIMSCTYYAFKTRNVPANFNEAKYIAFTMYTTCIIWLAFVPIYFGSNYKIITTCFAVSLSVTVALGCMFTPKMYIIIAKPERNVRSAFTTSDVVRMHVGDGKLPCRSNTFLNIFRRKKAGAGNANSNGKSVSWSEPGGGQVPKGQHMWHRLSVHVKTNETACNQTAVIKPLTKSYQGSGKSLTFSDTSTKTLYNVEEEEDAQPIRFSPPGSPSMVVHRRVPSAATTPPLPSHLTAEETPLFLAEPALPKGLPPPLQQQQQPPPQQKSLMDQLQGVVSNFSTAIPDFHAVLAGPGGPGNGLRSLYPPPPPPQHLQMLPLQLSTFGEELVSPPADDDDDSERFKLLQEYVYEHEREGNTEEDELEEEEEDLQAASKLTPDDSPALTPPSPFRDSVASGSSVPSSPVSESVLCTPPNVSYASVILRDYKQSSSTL

SMILES | mGlu1 PAM activity in words [1] | Rat CLhep [2] [mL/min/kg] | fold improvement in Kp (CNS exposure) over 4 [3] | other results
Cc1nc(NC(=O)C2c3ccccc3Oc3ccccc32)sc1C [9g] | weak PAM activity | – | – | –
CC(C)c1csc(NC(=O)C2c3ccccc3Oc3ccccc32)n1 [9b] | – | 64 | ~ 3 fold | –
O=C(Nc1nc2ccccc2s1)C1c2ccccc2Oc2ccccc21 [9f] | – | – | – | fold increase in potency on replacing thiazole 9e ([1]; 9f versus 9e): ~3 fold
O=C(Nc1ccccn1)C1c2ccccc2Oc2ccccc21 [9h] | moderate activity | – | – | –
N#Cc1csc(NC(=O)C2c3ccccc3Oc3ccccc32)n1 [9a] | – | 62.2 | ~ 4 fold | reduction of human microsomal intrinsic clearance [4]: ~ 50%; enhancement of free drug in brain [5]: > 10 fold
